We go through eleven compounds from ChEMBL document CHEMBL4014301, “Design, synthesis and evaluation of 4-substituted anthra[2,1-c][1,2,5]thiadiazole-6,11-dione derivatives as novel non-camptothecin topoisomerase I inhibitors” (Bioorg Med Chem Lett, 2017).

In brackets after ≈: the same amount, converted by molar mass. Activity calls are given as the source filed them. The rule behind the calls is not given here.

For orientation: IC50 means the concentration that gives 50% inhibition. A low value points to greater potency. What is called solubility is the dissolved amount per volume that the medium holds. Low values mean a poorly soluble substance, high ones a readily soluble substance.

One data set concerns A549. Nature of the data set: Antiproliferative activity against human A549 cells after 72 hrs by MTT assay. The class given is functional, cell-based. For orientation: Tetrazolium assays rely on reduction of a dye to a coloured formazan, in cell work by metabolically active cells.
The test system of data set [1] is HCT-116. Nature of the data set: Antiproliferative activity against human HCT116 cells after 72 hrs by MTT assay. The class given is functional, cell-based.
The next data set relates to ZR-75-30. Nature of the data set: Antiproliferative activity against human ZR-7530 cells after 72 hrs by MTT assay. It is filed as functional, cell-based.
The target of data set [2] is T1, DNA topoisomerase 1 (Homo sapiens) (UniProt P11387).
T1 sequence (whole entry): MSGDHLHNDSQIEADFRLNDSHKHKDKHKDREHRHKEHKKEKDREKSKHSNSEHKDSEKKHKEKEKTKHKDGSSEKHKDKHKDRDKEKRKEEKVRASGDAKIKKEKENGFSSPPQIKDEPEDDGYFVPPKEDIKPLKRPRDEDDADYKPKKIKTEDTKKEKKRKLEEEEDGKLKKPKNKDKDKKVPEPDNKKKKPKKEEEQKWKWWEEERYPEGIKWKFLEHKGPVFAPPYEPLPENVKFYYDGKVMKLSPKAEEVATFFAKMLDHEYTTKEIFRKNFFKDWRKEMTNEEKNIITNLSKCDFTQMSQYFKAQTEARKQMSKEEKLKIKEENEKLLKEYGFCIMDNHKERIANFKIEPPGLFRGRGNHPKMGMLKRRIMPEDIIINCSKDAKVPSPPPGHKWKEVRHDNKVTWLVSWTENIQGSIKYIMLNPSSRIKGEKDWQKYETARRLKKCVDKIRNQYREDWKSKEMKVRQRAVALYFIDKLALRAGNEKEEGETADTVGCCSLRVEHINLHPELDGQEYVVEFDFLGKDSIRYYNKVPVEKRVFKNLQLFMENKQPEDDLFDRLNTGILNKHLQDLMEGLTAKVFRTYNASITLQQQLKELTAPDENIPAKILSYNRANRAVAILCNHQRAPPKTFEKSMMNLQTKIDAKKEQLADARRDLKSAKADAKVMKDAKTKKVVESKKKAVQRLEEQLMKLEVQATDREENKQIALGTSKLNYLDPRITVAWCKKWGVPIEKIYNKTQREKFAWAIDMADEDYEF
Description: Inhibition of DNA topoisomerase 1 (unknown origin) assessed as reduction in supercoiled pBR322 plasmid DNA relaxation at 100 uM after 15 mins by ethidium bromide staining based agarose gel electrophoresis. In outline: (§1)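 Supercoiled pBR322 plasmid incubated with Top1, with or without compound at 1, 10 and 100 µM. Relaxation inhibition read from agarose gel bands.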

Data set [3] addresses T1, DNA topoisomerase 1 (Homo sapiens). Description: Inhibition of DNA topoisomerase-1 (unknown origin) mediated DNA relaxation assessed as DNA intercalation at 1 ug/ml using supercoiled pBR322 plasmid DNA as substrate after 60 mins by ethidium bromide staining based agarose gel electrophoresis. In outline: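 Top1 unwinding assay for DNA intercalation: supercoiled pBR322 plasmid treated with excess Top1 in presence of compounds (100 µM), with ethidium bromide (1 µg/mL) as intercalator control; compounds removed by phenol extraction after relaxation. Nicked, relaxed and supercoiled DNA forms resolved on gel.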

The target is the same in data set [4]. Nature of the data set: Inhibition of DNA topoisomerase-1 (unknown origin) mediated DNA relaxation assessed as DNA intercalation at 100 uM using supercoiled pBR322 plasmid DNA as substrate after 60 mins by ethidium bromide staining based agarose gel electrophoresis. In outline:
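Unwinding assay with excess Top1 acting on supercoiled pBR322 in the presence of compound at 100 µM. Ethidium bromide at 1 µg/mL used as intercalator reference. Compound removed by phenol extraction after relaxation. Nicked, relaxed and supercoiled forms resolved on gel.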

Data set [5] can be described thus: Solubility of the compound. The class given is physicochemical.
For data set [6], the system named is HCT-116. Nature of the data set: Cell cycle arrest in human HCT116 cells assessed as accumulation at G2 phase at 5 uM after 12 hrs by propidium iodide staining-based flow cytometry (reference value: 19%). The class given is functional. (In general: A flow cytometer gives signals particle by particle.)
Data set [7] relates to HCT-116. Description: Cell cycle arrest in human HCT116 cells assessed as accumulation at G2 phase at 5 uM after 36 hrs by propidium iodide staining-based flow cytometry (reference value: 21%). It is filed as functional.
For data set [8], the target named is T1, DNA topoisomerase 1 (Homo sapiens). Description: Inhibition of DNA topoisomerase 1 (unknown origin) assessed as reduction in supercoiled pBR322 plasmid DNA relaxation after 15 mins by ethidium bromide staining based agarose gel electrophoresis. The procedure, abridged: as §1
Data set [9] shares this target. Nature of the data set: Inhibition of DNA topoisomerase 1 (unknown origin) assessed as reduction in supercoiled pBR322 plasmid DNA relaxation at 1 uM after 15 mins by ethidium bromide staining based agarose gel electrophoresis. The procedure, abridged: as §1

With `O=C1c2ccccc2C(=O)c2c1cc(SCc1ccccc1Cl)c1nsnc21`, the half-maximal inhibitory concentration (IC50) is > 100 µM in the data set on A549 (Homo sapiens, A549, 72 h); > 100 µM in the data set with HCT-116 [1] (Homo sapiens, HCT-116, 72 h); > 100 µM in the data set with ZR-75-30 (Homo sapiens, ZR-75-30, 72 h). The inhibition result in data set [2] was “Active”.
For `CC[n+]1c(-c2ccccc2)c2cc(N)ccc2c2ccc(N)cc21`, the inhibition result in data set [3] was “Active”.
In the case of `CN1CCN(c2cc3c(c4nsnc24)C(=O)c2ccccc2C3=O)CC1`, the IC50 with A549 (Homo sapiens, A549, 72 h) was found to be 14 µM; in the data set with HCT-116 [1] (Homo sapiens, HCT-116, 72 h), 3.3 µM; in the data set on ZR-75-30 (Homo sapiens, ZR-75-30, 72 h), 2.7 µM. In [2], the inhibition entry is “Active”.
Take `O=C1c2ccccc2C(=O)c2c1cc(S(=O)(=O)c1ccc3ccccc3c1)c1nsnc21`: the half-inhibitory concentration (IC50) in the data set with A549 (Homo sapiens, A549, 72 h) is > 100 µM; with HCT-116 [1] (Homo sapiens, HCT-116, 72 h), 6.7 µM; in the data set on ZR-75-30 (Homo sapiens, ZR-75-30, 72 h), 23 µM. The inhibition entry in data set [2] was “Active”.
The corresponding values for `O=C1c2ccccc2C(=O)c2c1cc(S(=O)(=O)Cc1ccccc1Cl)c1nsnc21` are > 100 µM, 11 µM, > 100 µM and “Active”.
As for `CC(C)CNc1cc2c(c3nsnc13)C(=O)c1ccccc1C2=O`, the values for the IC50 in the data set with A549 (a549), in the data set with HCT-116 [1] (hct-116) and in the data set with ZR-75-30 (zr-75-30) were > 100 µM, 6.3 µM and 3.1 µM, respectively. In addition, the inhibition entry in data set [2] is “Active”.
On to `CC(=O)N1CCN(c2cc3c(c4nsnc24)C(=O)c2ccccc2C3=O)CC1`, for which the half-inhibitory concentration (IC50) in the data set with A549 (Homo sapiens, A549, 72 h) stood at 17 µM; in the data set on HCT-116 [1] (Homo sapiens, HCT-116, 72 h), 0.52 µM; with ZR-75-30 (Homo sapiens, ZR-75-30, 72 h), 0.42 µM. The inhibition entry in data set [2], in data set [4] and in data set [9] was “Active” each time. The solubility in data set [5] was found to be 7.98 µg/mL (≈ 20.3 µM). The Activity in the data set on HCT-116 [6] was 34%; with HCT-116 [7], 56%. The inhibition result in [8] was “Dose-dependent effect”.
On to `O=C1c2ccccc2C(=O)c2c1cc(Sc1cccs1)c1nsnc21`, for which the half-maximal inhibitory concentration (IC50) with A549 (Homo sapiens, A549, 72 h) was > 100 µM; with HCT-116 [1] (Homo sapiens, HCT-116, 72 h), > 100 µM; in the data set with ZR-75-30 (Homo sapiens, ZR-75-30, 72 h), > 100 µM. Besides, the inhibition result in [2] was “Active”. Also, the inhibition result in [4] is “inactive”.
Consider `Cc1ccc(S(=O)(=O)c2cc3c(c4nsnc24)C(=O)c2ccccc2C3=O)cc1`, for which the IC50 in the data set on A549 (Homo sapiens, A549, 72 h) is 50 µM; with HCT-116 [1] (Homo sapiens, HCT-116, 72 h), 84 µM; with ZR-75-30 (Homo sapiens, ZR-75-30, 72 h), 90 µM. In data set [5], this compound gave a solubility of 0.14 µg/mL (≈ 0.333 µM).
With `O=C1c2ccccc2C(=O)c2c1cc(Sc1ccc3ccccc3c1)c1nsnc21`, the IC50 was > 100 µM with A549 (Homo sapiens, A549, 72 h); > 100 µM with HCT-116 [1] (Homo sapiens, HCT-116, 72 h); > 100 µM in the data set with ZR-75-30 (Homo sapiens, ZR-75-30, 72 h). In addition, in data set [2], the inhibition entry was “Active”.
Regarding `O=C1c2ccccc2C(=O)c2c1cc(S(=O)(=O)c1cccs1)c1nsnc21`, the IC50 is > 100 µM with A549 (Homo sapiens, A549, 72 h); 1.5 µM in the data set with HCT-116 [1] (Homo sapiens, HCT-116, 72 h); 24 µM in the data set on ZR-75-30 (Homo sapiens, ZR-75-30, 72 h). Moreover, the inhibition entry in data set [2] is “Active”. Also, the inhibition entry in data set [4] is “inactive”.
